ChEMBL document CHEMBL3045126, “Antifungal activities of major tea leaf volatile constituents toward Colletorichum camelliae Massea” (2006)
Values after ≈ are worked out from the molar mass of the structure shown.

How the values were obtained:
Assay type in all cases: functional
[1] = tested on: Colletotrichum camelliae; assay: Antifungal activity against Colletotrichum camelliae assessed as inhibition of mycelial growth measured after 5 days of cultivation; settings: 120 h
Summary of the method: (§1)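 Volatile constituents emulsified with emulsifier 0203-B (0.01% in medium) and mixed into PDA at 100, 500, 1000, 1500 or 2000 µg/mL in 9 cm plates. A 4 mm mycelial disk cut from a 4-day-old culture was placed centrally. Incubation was 5 days at 25 °C. Colony diameter was the mean of two readings. Inhibition = (C−T)×100/C against untreated and emulsifier controls. Three replicates.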

[2] = tested on: Colletotrichum camelliae; assay: Antifungal activity against Colletotrichum camelliae assessed as inhibition of mycelial growth at 1500 ug/mL measured after 5 days of cultivation; settings: 120 h, read-out: GI; summary of the method: as §1
[3] = tested on: Colletotrichum camelliae; assay: Antifungal activity against Colletotrichum camelliae assessed as inhibition of mycelial growth at 2000 ug/mL measured after 5 days of cultivation; settings: 120 h, read-out: GI; summary of the method: as §1
[4] = tested on: Colletotrichum camelliae; assay: Antifungal activity against Colletotrichum camelliae assessed as inhibition of mycelial growth at 100 ug/mL measured after 5 days of cultivation; settings: 120 h, read-out: GI; summary of the method: as §1
[5] = tested on: Colletotrichum camelliae; assay: Antifungal activity against Colletotrichum camelliae assessed as inhibition of mycelial growth at 1000 ug/mL measured after 5 days of cultivation; settings: 120 h, read-out: GI; summary of the method: as §1
[6] = tested on: Colletotrichum camelliae; assay: Antifungal activity against Colletotrichum camelliae assessed as inhibition of mycelial growth at 500 ug/mL measured after 5 days of cultivation; settings: 120 h, read-out: GI; summary of the method: as §1

Row | MIC [1] [µg/mL] | SMILES | inhibition of growth at 1500 µg/mL [2] [%] | inhibition of growth at 2000 µg/mL [3] [%] | inhibition of growth at 100 µg/mL [4] [%] | inhibition of growth at 1000 µg/mL [5] [%] | inhibition of growth at 500 µg/mL [6] [%]
1 | > 2380 | C=C[C@]1(C)CC[C@@H](C(C)(C)O)O1 [(E)-LINALOOL OXIDE] | 48.1 | 57.4 | 37 | 44.4 | 40.7
2 | 2600 (≈ 24 mM) | OCc1ccccc1 [BENZYL ALCOHOL] | 68.5 | 83.3 | 44.4 | 61.1 | 46.3
3 | > 2120 | CC/C=C\CCO [CIS-3-HEXENOL] | 74.1 | 79.6 | 42.6 | 61.1 | 44.4
4 | > 2380 | C=C[C@]1(C)CC[C@H](C(C)(C)O)O1 [CIS-FURANOID] | 48.1 | 57.4 | 37 | 44.4 | 40.7
5 | 440 (≈ 2.85 mM) | CC(C)=CCC/C(C)=C/CO [GERANIOL] | 100 | 100 | 58.1 | 100 | 100
6 | 1380 (≈ 8.92 mM) | C=CC(C)(O)CCC=C(C)C (stereo not drawn) [LINALOOL] | 100 | 100 | 37 | 50 | 46.3
7 | 1770 (≈ 11.6 mM) | COC(=O)c1ccccc1O [METHYL SALICYLATE] | 100 | 100 | 42.6 | 55.6 | 50
8 | 2040 (≈ 16.7 mM) | OCCc1ccccc1 [PHENYLETHYL ALCOHOL] | 85.2 | 92.6 | 51.9 | 70.4 | 46.3
